Calls of active or inactive are those of the source. No cut-off for these calls is given here.
Tests used:
[1] = target: Mu-type opioid receptor (Rattus norvegicus) (UniProt P33535); test: Inhibition of MOPr desensitization in wistar rat LC neuron cells assessed as Met-Enk response at 3 uM incubated for 15 mins relative to control
Target sequence in this assay (P33535 whole entry, the tested form may be a part): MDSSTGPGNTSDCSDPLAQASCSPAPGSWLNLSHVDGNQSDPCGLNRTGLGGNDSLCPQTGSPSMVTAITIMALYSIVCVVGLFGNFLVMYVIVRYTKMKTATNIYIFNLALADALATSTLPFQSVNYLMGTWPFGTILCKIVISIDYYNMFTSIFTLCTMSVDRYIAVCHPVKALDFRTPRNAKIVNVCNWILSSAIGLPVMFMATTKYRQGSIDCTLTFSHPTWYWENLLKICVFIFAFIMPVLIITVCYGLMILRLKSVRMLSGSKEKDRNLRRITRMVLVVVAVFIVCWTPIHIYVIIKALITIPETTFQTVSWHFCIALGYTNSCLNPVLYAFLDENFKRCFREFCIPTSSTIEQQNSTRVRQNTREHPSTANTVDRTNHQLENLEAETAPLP

[2] = target: Ribosomal protein S6 kinase alpha-5 (Homo sapiens) (UniProt O75582); test: Inhibition of human MSK1 assessed as remaining activity at 1 uM in presence of 32ATP relative to control
Procedure, shortened: (§1)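 Express panel of 52 purified human kinases run in vitro. Kinase activity was measured directly by a radioactive filter-binding assay with ³²ATP, at ATP levels at or below each kinase's calculated Km for ATP. The compound was tested at 1 μM. Each assay was run in duplicate, and activity is given as the mean percentage (with S.D.) of activity without inhibitor.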

[3] = target: Mitogen-activated protein kinase; ERK1/ERK2 (Homo sapiens) (UniProt P27361+P28482); test: Inhibition of ERK1/2 (unknown origin) at 1 uM in presence of 32ATP relative to control; format: protein assay
Procedure, shortened: (§2)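 Express screen of 52 purified human kinases run as a radioactive filter-binding assay with 32ATP, at 1 μM inhibitor. ATP was at or below each kinase's calculated Km. Activity is given as percent of the activity without inhibitor. Run in duplicate; mean with S.D.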

[4] = target: Casein kinase 2 (Homo sapiens) (UniProt P67870+P68400+P19784+Q8NEV1); test: Inhibition of human CK2 assessed as remaining activity at 1 uM in presence of 32ATP relative to control; format: protein assay
Procedure, shortened: as §2

[5] = target: Mitogen-activated protein kinase 3 (Homo sapiens) (UniProt P27361); test: Inhibition of human ERK1 assessed as remaining activity at 1 uM in presence of 32ATP relative to control
Procedure, shortened: as §1

[6] = target: Serine/threonine-protein kinase N2 (Homo sapiens) (UniProt Q16513); test: Inhibition of human PRK2 assessed as remaining activity at 1 uM in presence of 32ATP relative to control
Procedure, shortened: as §1

[7] = target: Glycogen synthase kinase-3 beta (Homo sapiens) (UniProt P49841); test: Inhibition of human GSK3b assessed as remaining activity at 1 uM in presence of 32ATP relative to control
Procedure, shortened: as §1

[8] = target: Mu-type opioid receptor (Rattus norvegicus) (UniProt P33535); test: Inhibition of MOPr desensitization (unknown origin) assessed as reduction in the morphine induced desensitization at 3 to 30 uM incubated for 15 mins; conditions: dose 3-30 µM
[9] = target: Calcium/calmodulin-dependent protein kinase kinase 2 (Homo sapiens) (UniProt Q96RR4); test: Inhibition of human CAMKKb assessed as remaining activity at 1 uM in presence of 32ATP relative to control
Procedure, shortened: as §2

[10] = target: Ribosomal protein S6 kinase alpha-1 (Homo sapiens) (UniProt Q15418); test: Inhibition of human RSK1 assessed as remaining activity at 1 uM in presence of 32ATP relative to control
Procedure, shortened: as §1

[11] = target: Serine/threonine-protein kinase N2 (Homo sapiens) (UniProt Q16513); test: Inhibition of human PRK2 at 1 uM in presence of 32ATP relative to control
Procedure, shortened: as §1

[12] = target: Mitogen-activated protein kinase kinase kinase 11 (Homo sapiens) (UniProt Q16584); test: Inhibition of human MLK3 assessed as remaining activity at 1 uM in presence of 32ATP relative to control
Procedure, shortened: as §1

[13] = target: Rho-associated protein kinase 2 (Homo sapiens) (UniProt O75116); test: Inhibition of human ROCK 2 assessed as remaining activity at 1 uM in presence of 32ATP relative to control
Procedure, shortened: as §1

[14] = target: Tyrosine-protein kinase BTK (Homo sapiens) (UniProt Q06187); test: Inhibition of human BTK assessed as remaining activity at 1 uM in presence of 32ATP relative to control
Procedure, shortened: as §2

[15] = target: Tyrosine-protein kinase Lck (Homo sapiens) (UniProt P06239); test: Inhibition of human Lck assessed as remaining activity at 1 uM in presence of 32ATP relative to control
Procedure, shortened: as §1

[16] = target: Mu-type opioid receptor (Rattus norvegicus) (UniProt P33535); test: Inhibition of MOPr desensitization in wistar rat LC neuron cells assessed as reduction in the morphine induced desensitization at 30 uM incubated for 15 mins; format: functional, cell-based
Target sequence in this assay (P33535 whole entry, the tested form may be a part): as above

[17] = target: Mu-type opioid receptor (Rattus norvegicus) (UniProt P33535); test: Inhibition of MOPr desensitization in wistar rat LC neuron cells assessed as reduction in the Met-Enk induced desensitization at 30 uM incubated for 15 mins before relative to control; format: functional, cell-based
Procedure, shortened: (§3)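 Whole-cell patch clamp of GIRK currents in locus coeruleus slices from male Wistar rats (5–8 weeks). Inhibitor was given at least 15 min before and during the agonist, all drugs by superfusion. Percent desensitization was taken over 10 min of opioid agonist application. Met-Enk n = 5, endomorphin-2 n = 6; ANOVA.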
Target sequence in this assay (P33535 whole entry, the tested form may be a part): as above

[18] = target: Mu-type opioid receptor (Rattus norvegicus) (UniProt P33535); test: Inhibition of HA-tagged rat MOPr stably expressing in HEK293 cells assessed as increase in DAMGO-induced Elk1 phosphorylation level at 30 uM preincubated for 30 mins by westernblot analysis; format: functional, cell-based
Procedure, shortened: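 HA-MOPr HEK 293 cells were serum-starved 24 h and pretreated with inhibitor (30 μM) for 30 min, then given DAMGO 10 μM for 5 min.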
Target sequence in this assay (P33535 whole entry, the tested form may be a part): as above

[19] = target: Mu-type opioid receptor (Rattus norvegicus) (UniProt P33535); test: Inhibition of MOPr desensitization in wistar rat LC neuron cells assessed as reduction in the DAMGO induced desensitization at 3 to 100 uM incubated for 15 mins before; format: functional, cell-based; conditions: dose 3-100 µM
Procedure, shortened: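 Rat LC neurons (Wistar, 5–8 weeks) were recorded by whole-cell patch clamp. DAMGO 10 μM was superfused for 12 min to desensitize, then the maximal morphine 30 μM response was measured at plateau. Inhibitor was superfused beforehand; n = 4; ANOVA.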
Target sequence in this assay (P33535 whole entry, the tested form may be a part): as above

[20] = target: Serine/threonine-protein kinase Sgk1 (Homo sapiens) (UniProt O00141); test: Inhibition of human SGK1 assessed as remaining activity at 1 uM in presence of 32ATP relative to control
Procedure, shortened: as §1

[21] = target: Mu-type opioid receptor (Rattus norvegicus) (UniProt P33535); test: Inhibition of MOPr desensitization in wistar rat LC neuron cells assessed as reduction in the endomorphin-2 induced desensitization at 30 uM incubated for 15 mins before; format: functional, cell-based
Procedure, shortened: as §3
Target sequence in this assay (P33535 whole entry, the tested form may be a part): as above

[22] = target: Tyrosine-protein kinase JAK2 (Homo sapiens) (UniProt O60674); test: Inhibition of human JAK2 assessed as remaining activity at 1 uM in presence of 32ATP relative to control
Procedure, shortened: as §1

[23] = target: G protein-coupled receptor kinase 5 (Bos taurus) (UniProt P43249); test: Inhibition of C-terminal truncations tagged bovine GRK5 at 125 uM in the presence of ATP
[24] = target: Serine/threonine-protein kinase Chk2 (Homo sapiens) (UniProt O96017); test: Inhibition of human CHK2 assessed as remaining activity at 1 uM in presence of 32ATP relative to control
Procedure, shortened: as §2

[25] = target: Insulin-like growth factor 1 receptor (Homo sapiens) (UniProt P08069); test: Inhibition of human IGF1R assessed as remaining activity at 1 uM in presence of 32ATP relative to control
Procedure, shortened: as §1

[26] = target: cAMP-dependent protein kinase (PKA) (Homo sapiens) (UniProt P22694+P17612+P22612); test: Inhibition of human PKA assessed as remaining activity at 1 uM in presence of 32ATP relative to control; format: protein assay
Procedure, shortened: as §1

Serine/threonine-protein kinase N2 (Homo sapiens), sequence (Q16513 whole entry, looked up): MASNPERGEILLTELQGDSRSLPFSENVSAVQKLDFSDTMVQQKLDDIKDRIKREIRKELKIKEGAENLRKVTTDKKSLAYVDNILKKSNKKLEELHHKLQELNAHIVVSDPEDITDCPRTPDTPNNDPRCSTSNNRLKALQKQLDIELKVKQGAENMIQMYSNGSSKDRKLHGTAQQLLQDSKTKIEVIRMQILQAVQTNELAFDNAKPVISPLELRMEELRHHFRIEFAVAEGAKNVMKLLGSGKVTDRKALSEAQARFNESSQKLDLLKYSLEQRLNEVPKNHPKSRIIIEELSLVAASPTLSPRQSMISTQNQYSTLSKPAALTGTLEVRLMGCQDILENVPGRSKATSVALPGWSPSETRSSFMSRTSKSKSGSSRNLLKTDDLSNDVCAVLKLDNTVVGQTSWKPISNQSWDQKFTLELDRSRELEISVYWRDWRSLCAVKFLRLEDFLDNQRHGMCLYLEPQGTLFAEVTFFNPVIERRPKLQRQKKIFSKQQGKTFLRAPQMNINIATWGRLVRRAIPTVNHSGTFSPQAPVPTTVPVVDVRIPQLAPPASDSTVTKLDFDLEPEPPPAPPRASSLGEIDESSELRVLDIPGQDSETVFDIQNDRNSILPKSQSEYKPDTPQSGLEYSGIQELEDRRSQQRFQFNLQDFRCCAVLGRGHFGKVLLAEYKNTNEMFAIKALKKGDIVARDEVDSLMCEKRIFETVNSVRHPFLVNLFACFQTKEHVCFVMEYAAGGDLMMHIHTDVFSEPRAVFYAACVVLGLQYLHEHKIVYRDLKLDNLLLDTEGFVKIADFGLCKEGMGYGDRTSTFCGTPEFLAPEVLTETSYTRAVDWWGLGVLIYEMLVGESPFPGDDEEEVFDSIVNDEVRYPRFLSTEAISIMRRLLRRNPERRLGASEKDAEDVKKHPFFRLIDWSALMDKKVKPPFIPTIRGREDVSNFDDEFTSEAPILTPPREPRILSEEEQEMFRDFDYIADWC
Tyrosine-protein kinase JAK2 (Homo sapiens), sequence (O60674 whole entry): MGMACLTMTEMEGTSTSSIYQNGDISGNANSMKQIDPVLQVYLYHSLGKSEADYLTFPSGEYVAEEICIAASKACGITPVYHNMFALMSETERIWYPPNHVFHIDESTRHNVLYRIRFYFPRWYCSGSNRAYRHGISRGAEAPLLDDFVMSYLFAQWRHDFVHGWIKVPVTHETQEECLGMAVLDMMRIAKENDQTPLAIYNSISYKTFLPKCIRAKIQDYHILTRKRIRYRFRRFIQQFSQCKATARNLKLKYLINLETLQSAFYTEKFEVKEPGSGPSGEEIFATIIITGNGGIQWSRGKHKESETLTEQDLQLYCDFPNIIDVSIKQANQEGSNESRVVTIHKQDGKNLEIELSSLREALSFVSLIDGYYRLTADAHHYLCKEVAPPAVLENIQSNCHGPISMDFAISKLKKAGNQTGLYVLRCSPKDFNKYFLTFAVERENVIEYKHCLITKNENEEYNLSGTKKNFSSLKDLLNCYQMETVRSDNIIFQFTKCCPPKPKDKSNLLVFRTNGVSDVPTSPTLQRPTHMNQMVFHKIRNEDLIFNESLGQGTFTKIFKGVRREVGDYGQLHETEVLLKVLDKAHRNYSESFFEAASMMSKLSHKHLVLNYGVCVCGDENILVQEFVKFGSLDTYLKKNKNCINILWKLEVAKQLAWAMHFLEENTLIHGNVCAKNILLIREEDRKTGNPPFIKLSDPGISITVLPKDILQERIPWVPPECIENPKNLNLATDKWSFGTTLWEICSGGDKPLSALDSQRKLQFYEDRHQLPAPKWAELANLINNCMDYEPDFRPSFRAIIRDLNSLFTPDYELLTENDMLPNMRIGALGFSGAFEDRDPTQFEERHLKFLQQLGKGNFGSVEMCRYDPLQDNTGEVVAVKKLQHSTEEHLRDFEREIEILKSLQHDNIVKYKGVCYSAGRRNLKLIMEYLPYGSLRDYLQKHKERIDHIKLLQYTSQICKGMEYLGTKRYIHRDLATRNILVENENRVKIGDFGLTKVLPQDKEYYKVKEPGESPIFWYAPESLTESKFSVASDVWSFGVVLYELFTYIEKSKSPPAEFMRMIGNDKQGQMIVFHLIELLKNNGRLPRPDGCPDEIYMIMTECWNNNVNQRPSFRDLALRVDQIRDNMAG
Rho-associated protein kinase 2 (Homo sapiens), sequence (O75116 whole entry, looked up): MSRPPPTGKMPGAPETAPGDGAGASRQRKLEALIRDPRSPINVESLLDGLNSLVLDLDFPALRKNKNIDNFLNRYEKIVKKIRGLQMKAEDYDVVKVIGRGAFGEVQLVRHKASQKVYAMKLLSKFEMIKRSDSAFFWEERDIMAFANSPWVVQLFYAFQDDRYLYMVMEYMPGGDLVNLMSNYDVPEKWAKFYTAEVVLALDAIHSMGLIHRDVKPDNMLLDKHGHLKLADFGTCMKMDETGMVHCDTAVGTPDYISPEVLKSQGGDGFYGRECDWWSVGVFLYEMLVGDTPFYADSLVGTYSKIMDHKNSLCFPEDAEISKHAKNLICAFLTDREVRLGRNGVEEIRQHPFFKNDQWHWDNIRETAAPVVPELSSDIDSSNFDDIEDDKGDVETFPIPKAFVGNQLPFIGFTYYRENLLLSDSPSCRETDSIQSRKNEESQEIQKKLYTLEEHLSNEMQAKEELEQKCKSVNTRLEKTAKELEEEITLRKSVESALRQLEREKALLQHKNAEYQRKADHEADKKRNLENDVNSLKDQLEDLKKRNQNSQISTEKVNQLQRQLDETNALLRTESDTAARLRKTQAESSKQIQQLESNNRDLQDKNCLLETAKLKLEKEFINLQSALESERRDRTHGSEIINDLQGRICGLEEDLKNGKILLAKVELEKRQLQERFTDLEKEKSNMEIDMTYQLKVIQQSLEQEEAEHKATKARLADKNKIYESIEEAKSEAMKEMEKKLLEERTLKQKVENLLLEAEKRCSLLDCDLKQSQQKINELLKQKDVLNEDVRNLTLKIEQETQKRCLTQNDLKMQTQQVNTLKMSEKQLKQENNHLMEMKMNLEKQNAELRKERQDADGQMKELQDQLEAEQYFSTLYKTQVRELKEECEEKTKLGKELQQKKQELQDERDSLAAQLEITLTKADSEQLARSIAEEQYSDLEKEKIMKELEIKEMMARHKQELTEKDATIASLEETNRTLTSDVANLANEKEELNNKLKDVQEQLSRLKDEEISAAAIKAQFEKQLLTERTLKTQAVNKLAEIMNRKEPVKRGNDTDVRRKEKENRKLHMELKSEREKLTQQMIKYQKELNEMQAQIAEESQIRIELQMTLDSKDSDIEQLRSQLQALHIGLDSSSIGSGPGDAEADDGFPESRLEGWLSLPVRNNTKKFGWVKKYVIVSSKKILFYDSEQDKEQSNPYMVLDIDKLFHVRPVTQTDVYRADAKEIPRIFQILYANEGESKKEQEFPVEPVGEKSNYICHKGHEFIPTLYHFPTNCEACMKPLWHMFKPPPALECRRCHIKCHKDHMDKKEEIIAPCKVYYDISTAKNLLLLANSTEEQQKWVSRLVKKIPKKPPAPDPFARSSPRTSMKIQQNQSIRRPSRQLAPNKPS
Mitogen-activated protein kinase 3 (Homo sapiens), sequence (P27361 whole entry): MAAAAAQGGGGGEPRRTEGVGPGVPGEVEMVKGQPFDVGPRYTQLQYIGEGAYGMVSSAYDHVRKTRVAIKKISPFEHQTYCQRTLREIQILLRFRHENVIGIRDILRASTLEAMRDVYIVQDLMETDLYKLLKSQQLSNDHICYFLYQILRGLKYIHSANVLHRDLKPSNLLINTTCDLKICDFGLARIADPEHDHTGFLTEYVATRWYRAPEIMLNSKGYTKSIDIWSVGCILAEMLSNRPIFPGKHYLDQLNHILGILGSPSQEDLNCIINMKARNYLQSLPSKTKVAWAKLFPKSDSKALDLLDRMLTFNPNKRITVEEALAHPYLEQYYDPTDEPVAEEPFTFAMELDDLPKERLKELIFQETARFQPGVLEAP
Calcium/calmodulin-dependent protein kinase kinase 2 (Homo sapiens), sequence (Q96RR4 2-588 limits assumed): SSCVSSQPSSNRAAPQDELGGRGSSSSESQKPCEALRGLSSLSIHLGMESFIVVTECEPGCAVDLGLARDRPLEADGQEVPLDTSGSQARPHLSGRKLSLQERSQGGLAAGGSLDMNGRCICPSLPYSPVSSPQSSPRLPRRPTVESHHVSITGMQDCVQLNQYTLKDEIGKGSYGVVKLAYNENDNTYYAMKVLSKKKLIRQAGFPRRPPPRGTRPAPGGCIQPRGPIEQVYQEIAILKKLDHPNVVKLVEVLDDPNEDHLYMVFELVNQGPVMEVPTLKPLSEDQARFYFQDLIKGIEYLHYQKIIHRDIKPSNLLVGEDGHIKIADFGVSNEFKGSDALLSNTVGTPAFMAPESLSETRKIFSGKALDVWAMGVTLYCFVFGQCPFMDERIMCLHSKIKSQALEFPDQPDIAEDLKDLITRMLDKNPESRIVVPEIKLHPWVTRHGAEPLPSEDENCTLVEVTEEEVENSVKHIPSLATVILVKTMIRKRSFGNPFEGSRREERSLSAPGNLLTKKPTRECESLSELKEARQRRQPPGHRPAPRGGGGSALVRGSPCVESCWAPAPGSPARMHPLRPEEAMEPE

`Cn1c(CNc2cccc(C(=O)NCc3ccccc3C(F)(F)F)c2)nnc1-c1ccncc1` showed a Met-Enk (600 nM) response, % of initial [1] of 94%, an Activity [2] of 10% and an inhibition [3] of less than 20%. The Activity [4] was 106%, the Activity [5] was 83% and the Activity [6] was 7%. The Activity [7] was 85%, the inhibition [8] was “Active” and the Activity [9] was 69%. For the same molecule, the Activity [10] was 48%, the inhibition [11] was 93% and the Activity [12] was 86%. It also gave an Activity [13] of 53%, an Activity [14] of 72% and an Activity [15] of 94%. For the same molecule, the inhibition [16] was “Active”, the desensitization [17] was 15% and the inhibition [18] was “inactive”. For the same molecule, the inhibition [19] was “Active”, the Activity [20] was 31% and the inhibition [21] was “Active”. The Activity [22] was 94%, the inhibition [23] was “inactive” and the Activity [24] was 79%. The Activity [25] was 103% and the Activity [26] was 95%.

Reference: ChEMBL document CHEMBL5705902, “Role of G Protein-Coupled Receptor Kinases 2 and 3 in μ-Opioid Receptor Desensitization and Internalization” (Mol Pharmacol, 2015)
